Data on 15 molecules can be found in ChEMBL document CHEMBL1799941 (J Med Chem, 2011).

Active and inactive are the calls of the source.

Data set [1] has as its system Mus musculus. The data set can be described thus: Increase in HDL-cholesterol level in C57BL/6 mouse expressing cynomolgus monkey CETP gene assessed as change in HDL-C level at 10 mg/kg, po BID measured 24 hrs after first dose. The format is functional.
Data set [2] has as its target T1, Cholesteryl ester transfer protein (Homo sapiens) (UniProt P11597).
T1 sequence (whole entry): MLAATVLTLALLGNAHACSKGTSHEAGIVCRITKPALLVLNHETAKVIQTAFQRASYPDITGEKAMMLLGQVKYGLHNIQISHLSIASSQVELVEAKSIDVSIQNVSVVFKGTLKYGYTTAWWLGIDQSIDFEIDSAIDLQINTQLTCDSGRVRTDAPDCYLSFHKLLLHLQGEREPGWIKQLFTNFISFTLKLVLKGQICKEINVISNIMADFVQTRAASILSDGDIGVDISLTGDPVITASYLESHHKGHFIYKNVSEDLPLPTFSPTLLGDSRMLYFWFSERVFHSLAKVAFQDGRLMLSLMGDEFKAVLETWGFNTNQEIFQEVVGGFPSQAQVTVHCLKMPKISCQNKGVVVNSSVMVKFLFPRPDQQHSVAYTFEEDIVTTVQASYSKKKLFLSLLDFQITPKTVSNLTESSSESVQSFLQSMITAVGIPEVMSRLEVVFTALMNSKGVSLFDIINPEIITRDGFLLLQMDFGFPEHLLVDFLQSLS
The data set can be described thus: Inhibition of human recombinant CETP-mediated cholesteryl ester transfer activity at 100 uM after 1 hr by fluorescent cholesteryl esters transfer assay relative to control.

Data set [3] addresses T2, Cholesteryl ester transfer protein (Homo sapiens, UniProt P11597).
T2 sequence (P11597 whole entry): T1 sequence (whole entry)
The data set can be described thus: Inhibition of human recombinant CETP-mediated cholesteryl ester transfer activity after 1 hr by fluorescent cholesteryl esters transfer assay.

Data set [4] concerns Mus musculus. The data set can be described thus: Increase in HDL-cholesterol level in C57BL/6 mouse expressing cynomolgus monkey CETP gene assessed as change in HDL-C level administered orally twice daily and measured 24 hrs after first dose. Format: functional, organism-based. The method, boiled down: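 Pre-dose retro-orbital bleed. Dosed 10 mg/kg PO BID at 0 and 7 h in DMSO/cremophor/saline (4:4:92). Terminal cardiac-puncture bleed at 24 h. HDL-C by enzymatic kit; change from baseline, mean of 5 mice. A change of 5 mg/dL or less was generally considered not significant.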

A short description of data set [5]: Oral bioavailability in C57BL/6 mouse at 2 mg/kg. Format: ADME, organism-based. The conditions noted are these: in vivo. The method, boiled down: (§1)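 Male C57BL/6 mice. IV dosing at 0.6 mg/kg, formulated in DMSO:PEG400:water (10:55:35, v/v/v). Oral dosing at 2 mg/kg, formulated in DMSO:cremophor:saline (2:4:94, v/v/v). Reported parameters were blood clearance, volume of distribution, terminal half-life, IV- and PO-normalized AUC, Cmax and Tmax in plasma after oral dosing, and oral bioavailability.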

The test system of data set [6] is Mus musculus. Description: Increase in HDL-cholesterol level in C57BL/6 mouse expressing cynomolgus monkey CETP gene assessed as change in HDL-C level at 0.3 mg/kg, po BID measured 24 hrs after first dose. The format is functional. In a few lines:
(§2)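 Baseline retro-orbital bleed. Oral BID dosing in DMSO/cremophor/saline (4:4:92). Euthanized 24 h after the first dose with cardiac-puncture bleed. HDL-C by enzymatic kit on pre- and post-dose samples. Change from baseline reported as mean ± SEM, 9 mice per dose.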

Data set [7] can be described thus: Cmax in C57BL/6 mouse at 2 mg/kg, po. Format: ADME, organism-based. Set-up: dose 2 mg/kg, route oral. The conditions noted are these: in vivo. The method, boiled down:
as §1

In data set [8] the test system is Mus musculus. The data set can be described thus: Increase in HDL-cholesterol level in C57BL/6 mouse expressing cynomolgus monkey CETP gene assessed as change in HDL-C level at 1 mg/kg, po BID measured 24 hrs after first dose. Format: functional. The method, boiled down: as §2
The nature of data set [9]: Tmax in C57BL/6 mouse at 2 mg/kg, po. Set-up: dose 2 mg/kg, route oral. Format: ADME, organism-based. The conditions noted are these: in vivo. In a few lines: as §1
Data set [10] in a line: Blood clearance in C57BL/6 mouse at 0.6 mg/kg, iv and 2 mg/kg, po. The format is ADME, organism-based. The conditions noted are these: whole blood. The method, boiled down: as §1
Data set [11] has as its system Mus musculus. Description: Increase in HDL-cholesterol level in C57BL/6 mouse expressing cynomolgus monkey CETP gene assessed as change in HDL-C level at 3 mg/kg, po BID measured 24 hrs after first dose. Format: functional. The method, boiled down: as §2
Data set [12] relates to Mus musculus. The data set can be described thus: Dose-normalized AUC in C57BL/6 mouse at 0.6 mg/kg, iv. Format: ADME, organism-based. Also noted: dose 0.6 mg/kg, route intravenous. The conditions noted are these: in vivo. In a few lines: as §1
Data set [13] in a line: Volume of distribution in C57BL/6 mouse at 0.6 mg/kg, iv and 2 mg/kg, po. The format is ADME, organism-based. The conditions noted are these: in vivo. The method, boiled down: as §1
Data set [14] has as its system Mus musculus. Description: Dose-normalized AUC in C57BL/6 mouse at 2 mg/kg, po. Format: ADME, organism-based. Also noted: dose 2 mg/kg, route oral. The conditions noted are these: in vivo. In a few lines:
as §1

Data set [15] deals with Mus musculus. Description: Terminal half life in C57BL/6 mouse at 0.6 mg/kg, iv and 2 mg/kg, po. The format is ADME, organism-based. The conditions noted are these: in vivo. The method, boiled down: as §1

The term inhibition denotes the change of the read-out against control, counted positive when it falls. By IC50 is commonly meant the concentration that inhibits the measured activity by half. Take `COc1ccc(C(C)C)cc1-c1ccc(C(F)(F)F)cc1CN1C[C@@H](c2cc(C(F)(F)F)cc(C(F)(F)F)c2)OC1=O`: the result in the data set with Mus musculus [1] was inactive. The inhibition in data set [2] came out at 93%. Moreover, the IC50 in [3] turned out to be 93 nM.

For the molecule `COc1ccc(C(C)C)cc1-c1ccc(C(F)(F)F)cc1CN1C(=O)O[C@H](c2cc(C(F)(F)F)cc(C(F)(F)F)c2)[C@H]1C`, the inhibition in data set [2] was found to be 90%.

In the case of `CC[C@H]1[C@@H](c2cc(C(F)(F)F)cc(C(F)(F)F)c2)OC(=O)N1Cc1cc(C(F)(F)F)ccc1-c1cc(C(C)C)ccc1OC` (racemic), in [2], the inhibition came to 87%. In [3], the IC50 is 268 nM.

As to `COc1cc(F)c(C(C)C)cc1-c1ccc(C(F)(F)F)cc1CN1C(=O)O[C@@H](c2cc(C(F)(F)F)cc(C(F)(F)F)c2)C1(C)C`, in [2], the inhibition amounted to 21%.

As a reminder, the bioavailability is dose-corrected exposure relative to a reference, in per cent. In general, Cmax refers to the highest concentration seen after dosing. For orientation: Tmax means the time at which the peak concentration occurs. Consider `COc1cc(F)c(C(C)C)cc1-c1ccc(C(F)(F)F)cc1CN1C(=O)O[C@H](c2cc(C(F)(F)F)cc(C(F)(F)F)c2)[C@@H]1C` [ANACETRAPIB], for which the Activity entry in the data set with Mus musculus [4] is “Dose-dependent effect”; in the data set on Mus musculus [6], 14 mg/dL; with Mus musculus [8], 16.4 mg/dL; with Mus musculus [11], 21.7 mg/dL. Moreover, the bioavailability in data set [5] was determined as 15%. Also, the Cmax in data set [7] is 280 nM. The Tmax in data set [9] was 1 h. Besides, in data set [10], the clearance worked out at 11 mL/min/kg. Further, the AUC/dose with Mus musculus [12] amounted to 2.4 µM·kg·h/mg; in the data set on Mus musculus [14], 0.356 µM·kg·h/mg. The Vd in [13] is 2 L/kg. Moreover, the “beta t1/2” value in the data set with Mus musculus [15] turned out to be 3.6 h.

For the molecule `COc1ccc(C(C)C)cc1-c1ccc(C(F)(F)F)cc1CN1C(=O)O[C@@H](c2cc(C(F)(F)F)cc(C(F)(F)F)c2)[C@H]1C`, in data set [2], the inhibition was 8%.

Turning to `COc1cc(F)c(C(C)C)cc1-c1ccc(C(F)(F)F)cc1CN1C(=O)O[C@H](c2cc(C(F)(F)F)cc(C(F)(F)F)c2)C1(C)C`, the Activity in the data set with Mus musculus [1] came to 17 mg/dL. Further, in data set [2], the inhibition was 94%.

With `COC(=O)N(Cc1cc(C(F)(F)F)cc(C(F)(F)F)c1)Cc1cc(C(F)(F)F)ccc1-c1cc(C(C)C)ccc1OC`, in the data set on Mus musculus [1], the Activity worked out at 15 mg/dL. For the same molecule, the inhibition in [2] stood at 87%. Besides, the IC50 in [3] came out at 126 nM.

For `COC(=O)N(Cc1cc(C(F)(F)F)cc(C(F)(F)F)c1)Cc1cc(C(F)(F)F)ccc1-c1cc(C(C)C)c(F)cc1OC`, the Activity with Mus musculus [1] came out at 15 mg/dL. Moreover, the inhibition in data set [2] is 88%.

For `COc1ccc(C(C)C)cc1-c1ccc(C(F)(F)F)cc1CN1C(=O)O[C@@H](c2ccccc2)[C@H]1C`, in [2], the inhibition is 90%. Moreover, in data set [3], the IC50 worked out at 5670 nM.

As for `CC[C@@H]1[C@@H](c2cc(C(F)(F)F)cc(C(F)(F)F)c2)OC(=O)N1Cc1cc(C(F)(F)F)ccc1-c1cc(C(C)C)ccc1OC` (racemic), the inhibition in data set [2] came to 49%.

As to `COc1cc(F)c(C(C)C)cc1-c1ccc(C(F)(F)F)cc1CN1C(=O)O[C@](C)(c2cc(C(F)(F)F)cc(C(F)(F)F)c2)[C@@H]1C`, the inhibition in data set [2] came to 46%.

Regarding `COc1ccc(C(C)C)cc1-c1ccc(C(F)(F)F)cc1CN1C(=O)O[C@@H](c2cc(C(F)(F)F)cc(C(F)(F)F)c2)[C@@H]1C`, the inhibition in data set [2] was determined as 20%.

Take `COc1ccc(C(C)C)cc1-c1ccc(C(F)(F)F)cc1CN1C(=O)O[C@H](c2ccccc2)[C@@H]1C`: the Activity in the data set with Mus musculus [1] worked out at 6.3 mg/dL. Also, the inhibition in data set [2] came to 94%. The IC50 in [3] is 39.3 nM.

For the molecule `COc1cc(F)c(C(C)C)cc1-c1ccc(C(F)(F)F)cc1CN1C[C@@H](c2cc(C(F)(F)F)cc(C(F)(F)F)c2)OC1=O`, the Activity in the data set with Mus musculus [1] was found to be 6.3 mg/dL. In addition, the inhibition in data set [2] was 97%. Moreover, in data set [3], the IC50 worked out at 25.6 nM.
